In ChEMBL document CHEMBL1649557 (Antimicrob Agents Chemother, 2009):
In brackets after ≈: the same amount, converted by molar mass.

What was measured:
Staphylococcus aureus [1] = assay: Antibacterial activity against methicillin-susceptible and beta-lactamase-producing Staphylococcus aureus Type C using 5x10^5 CFU/ml standard inoculum after 24 hrs by CLSI broth microdilution method; format: functional
Staphylococcus aureus [2] = assay: Antibacterial activity against methicillin-susceptible and beta-lactamase-negative Staphylococcus aureus ATCC 25923 using 5x10^5 CFU/ml standard inoculum after 24 hrs by CLSI broth microdilution method; format: functional; settings: ATCC 25923, 24 h
Staphylococcus aureus [3] = assay: Antibacterial activity against methicillin-susceptible and beta-lactamase-producing Staphylococcus aureus Type B using 5x10^5 CFU/ml standard inoculum after 24 hrs by CLSI broth microdilution method; format: functional
Staphylococcus aureus [4] = assay: Antibacterial activity against methicillin-susceptible and beta-lactamase-producing Staphylococcus aureus Type C using 5x10^7 CFU/ml high inoculum after 24 hrs by CLSI broth microdilution method; format: functional
Staphylococcus aureus [5] = assay: Antibacterial activity against methicillin-susceptible and beta-lactamase-producing Staphylococcus aureus Type A TX01117 using 5x10^5 CFU/ml standard inoculum after 24 hrs by CLSI broth microdilution method; format: functional; settings: Type A TX01117, 24 h
Staphylococcus aureus [6] = assay: Antibacterial activity against methicillin-susceptible and beta-lactamase-negative Staphylococcus aureus ATCC 25923 using 5x10^7 CFU/ml high inoculum after 24 hrs by CLSI broth microdilution method; format: functional; settings: ATCC 25923, 24 h
Staphylococcus aureus [7] = assay: Antibacterial activity against methicillin-susceptible and beta-lactamase-producing Staphylococcus aureus Type B using 5x10^7 CFU/ml high inoculum after 24 hrs by CLSI broth microdilution method; format: functional
Staphylococcus aureus [8] = assay: Antibacterial activity against methicillin-susceptible and beta-lactamase-producing Staphylococcus aureus Type A TX01117 using 5x10^7 CFU/ml high inoculum after 24 hrs by CLSI broth microdilution method; format: functional; settings: Type A TX01117, 24 h
Staphylococcus aureus [9] = assay: Antibacterial activity against methicillin-susceptible and beta-lactamase-negative Staphylococcus aureus using 5x10^5 CFU/ml standard inoculum after 24 hrs by CLSI broth microdilution method
Staphylococcus aureus [10] = assay: Antibacterial activity against methicillin-susceptible Staphylococcus aureus using 5x10^6 CFU/ml intermediate inoculum assessed as bacterial growth inhibition at 4 ug/ml; format: functional; design: scale not given: the % may be the effect or the level left
In short: (§1)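 98 MSSA clinical isolates from skin/soft tissue infection, hospital-acquired pneumonia, endocarditis and haemodialysis bacteraemia; testers were blinded to clinical data. Broth microdilution in cation-adjusted Mueller-Hinton II broth per CLSI, with inocula of ~5×10^4, 5×10^5, 5×10^6 or 5×10^7 CFU/ml. Inocula were set by optical density and spot-checked by CFU counts. Plates were read at 24 h. Values are the percentage of strains inhibited at each concentration.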

Staphylococcus aureus [11] = assay: Antibacterial activity against methicillin-susceptible Staphylococcus aureus using 5x10^7 CFU/ml high inoculum assessed as bacterial growth inhibition at 64 ug/ml; format: functional; design: scale not given: the % may be the effect or the level left; in short: as §1
Staphylococcus aureus [12] = assay: Antibacterial activity against methicillin-susceptible Staphylococcus aureus using 5x10^4 CFU/ml low inoculum assessed as bacterial growth inhibition at 2 ug/ml; format: functional; design: scale not given: the % may be the effect or the level left; in short: as §1
Staphylococcus aureus [13] = assay: Antibacterial activity against methicillin-susceptible Staphylococcus aureus using 5x10^5 CFU/ml standard inoculum assessed as bacterial growth inhibition at 4 ug/ml; format: functional; design: scale not given: the % may be the effect or the level left; in short: as §1
Staphylococcus aureus [14] = assay: Antibacterial activity against methicillin-susceptible Staphylococcus aureus using 5x10^6 CFU/ml intermediate inoculum assessed as bacterial growth inhibition at >= 128 ug/ml; format: functional; design: scale not given: the % may be the effect or the level left; in short: as §1
Staphylococcus aureus [15] = assay: Antibacterial activity against methicillin-susceptible Staphylococcus aureus using 5x10^5 CFU/ml standard inoculum assessed as bacterial growth inhibition at <= […] ug/ml; format: functional; design: scale not given: the % may be the effect or the level left
[16] = Drug level in bone of methicillin-susceptible Staphylococcus aureus infected human after 60 mins; format: ADME, tissue-based, Bone element; settings: read-out: Drug uptake
Staphylococcus aureus [17] = assay: Antibacterial activity against methicillin-susceptible Staphylococcus aureus using 5x10^5 CFU/ml standard inoculum assessed as bacterial growth inhibition at 16 ug/ml; format: functional; design: scale not given: the % may be the effect or the level left; in short: as §1
Staphylococcus aureus [18] = assay: Antibacterial activity against methicillin-susceptible Staphylococcus aureus using 5x10^6 CFU/ml intermediate inoculum assessed as bacterial growth inhibition at 64 ug/ml; format: functional; design: scale not given: the % may be the effect or the level left; in short: as §1
Staphylococcus aureus [19] = assay: Antibacterial activity against methicillin-susceptible Staphylococcus aureus using 5x10^6 CFU/ml intermediate inoculum assessed as bacterial growth inhibition at 32 ug/ml; format: functional; design: scale not given: the % may be the effect or the level left; in short: as §1
Staphylococcus aureus [20] = assay: Antibacterial activity against methicillin-susceptible Staphylococcus aureus using 5x10^5 CFU/ml standard inoculum assessed as bacterial growth inhibition at >= 128 ug/ml; format: functional; design: scale not given: the % may be the effect or the level left; in short: as §1
Staphylococcus aureus [21] = assay: Antibacterial activity against methicillin-susceptible Staphylococcus aureus using 5x10^4 CFU/ml low inoculum assessed as bacterial growth inhibition at 16 ug/ml; format: functional; design: scale not given: the % may be the effect or the level left; in short: as §1
Staphylococcus aureus [22] = assay: Antibacterial activity against methicillin-susceptible Staphylococcus aureus using 5x10^5 CFU/ml standard inoculum assessed as bacterial growth inhibition at 64 ug/ml; format: functional; design: scale not given: the % may be the effect or the level left; in short: as §1
Staphylococcus aureus [23] = assay: Antibacterial activity against methicillin-susceptible Staphylococcus aureus using 5x10^7 CFU/ml high inoculum assessed as bacterial growth inhibition at 8 ug/ml; format: functional; design: scale not given: the % may be the effect or the level left; in short: as §1
Staphylococcus aureus [24] = assay: Antibacterial activity against methicillin-susceptible Staphylococcus aureus using 5x10^7 CFU/ml high inoculum assessed as bacterial growth inhibition at >= 128 ug/ml; format: functional; design: scale not given: the % may be the effect or the level left; in short: as §1
Staphylococcus aureus [25] = assay: Antibacterial activity against methicillin-susceptible Staphylococcus aureus using 5x10^7 CFU/ml high inoculum assessed as bacterial growth inhibition at 32 ug/ml; format: functional; design: scale not given: the % may be the effect or the level left; in short: as §1
Staphylococcus aureus [26] = assay: Antibacterial activity against methicillin-susceptible Staphylococcus aureus using 5x10^7 CFU/ml high inoculum assessed as bacterial growth inhibition at <= […] ug/ml; format: functional; design: scale not given: the % may be the effect or the level left
Staphylococcus aureus [27] = assay: Antibacterial activity against methicillin-susceptible Staphylococcus aureus using 5x10^6 CFU/ml intermediate inoculum assessed as bacterial growth inhibition at <= […] ug/ml; format: functional; design: scale not given: the % may be the effect or the level left
Staphylococcus aureus [28] = assay: Antibacterial activity against methicillin-susceptible Staphylococcus aureus using 5x10^6 CFU/ml intermediate inoculum assessed as bacterial growth inhibition at 8 ug/ml; format: functional; design: scale not given: the % may be the effect or the level left; in short: as §1
Staphylococcus aureus [29] = assay: Antibacterial activity against methicillin-susceptible Staphylococcus aureus using 5x10^7 CFU/ml high inoculum assessed as bacterial growth inhibition at 4 ug/ml; format: functional; design: scale not given: the % may be the effect or the level left; in short: as §1
Staphylococcus aureus [30] = assay: Antibacterial activity against methicillin-susceptible Staphylococcus aureus using 5x10^4 CFU/ml low inoculum assessed as bacterial growth inhibition at 8 ug/ml; format: functional; design: scale not given: the % may be the effect or the level left; in short: as §1
Staphylococcus aureus [31] = assay: Antibacterial activity against methicillin-susceptible Staphylococcus aureus using 5x10^4 CFU/ml low inoculum assessed as bacterial growth inhibition at 4 ug/ml; format: functional; design: scale not given: the % may be the effect or the level left; in short: as §1
Staphylococcus aureus [32] = assay: Antibacterial activity against methicillin-susceptible Staphylococcus aureus using 5x10^7 CFU/ml high inoculum assessed as bacterial growth inhibition at 2 ug/ml; format: functional; design: scale not given: the % may be the effect or the level left; in short: as §1
Staphylococcus aureus [33] = assay: Antibacterial activity against methicillin-susceptible Staphylococcus aureus using 5x10^4 CFU/ml low inoculum assessed as bacterial growth inhibition at 32 ug/ml; format: functional; design: scale not given: the % may be the effect or the level left; in short: as §1
Staphylococcus aureus [34] = assay: Antibacterial activity against methicillin-susceptible Staphylococcus aureus using 5x10^6 CFU/ml intermediate inoculum assessed as bacterial growth inhibition at 2 ug/ml; format: functional; design: scale not given: the % may be the effect or the level left; in short: as §1
Staphylococcus aureus [35] = assay: Antibacterial activity against methicillin-susceptible Staphylococcus aureus using 5x10^5 CFU/ml standard inoculum assessed as bacterial growth inhibition at 8 ug/ml; format: functional; design: scale not given: the % may be the effect or the level left; in short: as §1
Staphylococcus aureus [36] = assay: Antibacterial activity against methicillin-susceptible Staphylococcus aureus using 5x10^4 CFU/ml low inoculum assessed as bacterial growth inhibition at 64 ug/ml; format: functional; design: scale not given: the % may be the effect or the level left; in short: as §1
Staphylococcus aureus [37] = assay: Antibacterial activity against methicillin-susceptible Staphylococcus aureus using 5x10^5 CFU/ml standard inoculum assessed as bacterial growth inhibition at 2 ug/ml; format: functional; design: scale not given: the % may be the effect or the level left; in short: as §1
Staphylococcus aureus [38] = assay: Antibacterial activity against methicillin-susceptible Staphylococcus aureus using 5x10^5 CFU/ml standard inoculum assessed as bacterial growth inhibition at 32 ug/ml; format: functional; design: scale not given: the % may be the effect or the level left; in short: as §1
Staphylococcus aureus [39] = assay: Antibacterial activity against methicillin-susceptible Staphylococcus aureus using 5x10^6 CFU/ml intermediate inoculum assessed as bacterial growth inhibition at 16 ug/ml; format: functional; design: scale not given: the % may be the effect or the level left; in short: as §1
Staphylococcus aureus [40] = assay: Antibacterial activity against methicillin-susceptible Staphylococcus aureus using 5x10^4 CFU/ml low inoculum assessed as bacterial growth inhibition at <= […] ug/ml; format: functional; design: scale not given: the % may be the effect or the level left
Staphylococcus aureus [41] = assay: Antibacterial activity against methicillin-susceptible Staphylococcus aureus using 5x10^7 CFU/ml high inoculum assessed as bacterial growth inhibition at 16 ug/ml; format: functional; design: scale not given: the % may be the effect or the level left; in short: as §1
[42] = Drug level in human serum at 1 g, iv after 4 hrs; format: ADME, organism-based; settings: read-out: Drug uptake
Staphylococcus aureus [43] = assay: Antibacterial activity against methicillin-susceptible Staphylococcus aureus using 5x10^4 CFU/ml low inoculum assessed as bacterial growth inhibition at >= 128 ug/ml; format: functional; design: scale not given: the % may be the effect or the level left; in short: as §1

## Cn1nnnc1SCC1=C(C(=O)O)N2C(=O)[C@@H](NC(=O)[C@H](O)c3ccccc3)[C@H]2SC1 [CEFAMANDOLE]
Staphylococcus aureus [1]
  MIC50: 2 µg/mL (≈ 4.32 µM)
  MIC90: 4 µg/mL (≈ 8.65 µM)
Staphylococcus aureus [2]
  MIC: 0.6 µg/mL (≈ 1.3 µM)
  MIC90: 1 µg/mL (≈ 2.16 µM)
Staphylococcus aureus [3]
  MIC: 1.3 µg/mL (≈ 2.81 µM)
  MIC50: 1 µg/mL (≈ 2.16 µM)
  MIC90: 4 µg/mL (≈ 8.65 µM)
Staphylococcus aureus [4]
  MIC: 32 µg/mL (≈ 69.2 µM)
  MIC50: 16 µg/mL (≈ 34.6 µM)
  MIC90: 32 µg/mL (≈ 69.2 µM)
Staphylococcus aureus [5]
  MIC: 0.5 µg/mL (≈ 1.08 µM)
  MIC50: 1 µg/mL (≈ 2.16 µM)
  MIC90: 2 µg/mL (≈ 4.32 µM)
Staphylococcus aureus [6]
  MIC: 0.4 µg/mL (≈ 0.865 µM)
  MIC50: 1 µg/mL (≈ 2.16 µM)
  MIC90: 1 µg/mL (≈ 2.16 µM)
Staphylococcus aureus [7]
  MIC: 13.6 µg/mL (≈ 29.4 µM)
  MIC50: 8 µg/mL (≈ 17.3 µM)
  MIC90: 64 µg/mL (≈ 138 µM)
Staphylococcus aureus [8]
  MIC: 8 µg/mL (≈ 17.3 µM)
  MIC50: 4 µg/mL (≈ 8.65 µM)
  MIC90: 32 µg/mL (≈ 69.2 µM)
Staphylococcus aureus [9]
  MIC50: 1 µg/mL (≈ 2.16 µM)

## Cc1nnc(SCC2=C(C(=O)O)N3C(=O)[C@@H](NC(=O)Cn4cnnn4)[C@H]3SC2)s1 [CEFAZOLIN]
Staphylococcus aureus [10]
  Activity: 8%
Staphylococcus aureus [11]
  Activity: 3%
Staphylococcus aureus [12]
  Activity: 0%
Staphylococcus aureus [13]
  Activity: 6%
Staphylococcus aureus [14]
  Activity: 0%
Staphylococcus aureus [15]
  Activity: 89%
[16]
  concentration at 1 h: 6900 ng/mL
Staphylococcus aureus [17]
  Activity: 0%
Staphylococcus aureus [18]
  Activity: 3%
Staphylococcus aureus [19]
  Activity: 1%
Staphylococcus aureus [20]
  Activity: 0%
Staphylococcus aureus [21]
  Activity: 0%
Staphylococcus aureus [22]
  Activity: 0%
Staphylococcus aureus [23]
  Activity: 24%
Staphylococcus aureus [24]
  Activity: 2%
Staphylococcus aureus [25]
  Activity: 9%
Staphylococcus aureus [26]
  Activity: 23%
Staphylococcus aureus [27]
  Activity: 33%
Staphylococcus aureus [28]
  Activity: 2%
Staphylococcus aureus [29]
  Activity: 20%
Staphylococcus aureus [30]
  Activity: 0%
Staphylococcus aureus [31]
  Activity: 0%
Staphylococcus aureus [32]
  Activity: 12%
Staphylococcus aureus [33]
  Activity: 0%
Staphylococcus aureus [34]
  Activity: 50%
Staphylococcus aureus [35]
  Activity: 0%
Staphylococcus aureus [36]
  Activity: 0%
Staphylococcus aureus [37]
  Activity: 5%
Staphylococcus aureus [38]
  Activity: 0%
Staphylococcus aureus [39]
  Activity: 2%
Staphylococcus aureus [40]
  Activity: 100%
Staphylococcus aureus [41]
  Activity: 5%
[42]
  concentration at 4 h: 17000 ng/mL
Staphylococcus aureus [43]
  Activity: 0%
